This is an account of results in ChEMBL document CHEMBL1155469, “Peptide nucleic acids conjugated to short basic peptides show improved pharmacokinetics and antisense activity in adipose tissue” (J Med Chem, 2010).

The source made the active and inactive calls. The rule behind the calls is not given here.

In data set [1] the test system is Mus musculus. The experiment in a line: Acute toxicity in Balb/C mouse assessed as change in body weight at 2.5 to 12.5 mg/kg, ip administered BID for 5 days measured 48 hrs after last dose. To be noted: in vivo. The data set is classed as organism-based. Details: dose 2.5-12.5 mg/kg, route intraperitoneal. The essentials: (§1)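 Male Balb/c mice aged 6–8 weeks, n=4 per group, dosed i.p. with compound suspended in PBS and filter sterilized, 10 ul/g body weight. Body weight tracked throughout the live phase. Under isoflurane anaesthesia, terminal cardiac-puncture bleed; serum taken for transaminases and other chemistries. Sacrifice by cervical dislocation 48 h after last dose, with liver and spleen weighed at necropsy. Kidneys examined by histopathology.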

Data set [2] concerns Mus musculus. The experiment in a line: Acute toxicity in Balb/C mouse assessed as change in organ weight at 2.5 to 12.5 mg/kg, ip administered BID for 5 days measured 48 hrs after last dose. Further details: dose 2.5-12.5 mg/kg, route intraperitoneal. The data set is classed as organism-based. The note with it: in vivo. The procedure, abridged:
as §1

Data set [3] has as its system Mus musculus. The experiment in a line: Acute toxicity in Balb/C mouse assessed as change in serum chemistry at 2.5 to 12.5 mg/kg, ip administered BID for 5 days measured 48 hrs after last dose. The format is organism-based. Further details: dose 2.5-12.5 mg/kg, route intraperitoneal. To be noted: in vivo. The essentials: as §1
In data set [4] the test system is Mus musculus. The experiment in a line: Inhibition of PTEN expression in Balb/C mouse kidney assessed as increase in mRNA levels at 2.5 to 12.5 mg/kg, ip administered BID for 5 days measured 48 hrs after last dose […]. The data set is classed as functional, organism-based. The procedure, abridged: (§2)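 Male Balb/c mice, n=4 per group, dosed i.p. in PBS and sacrificed 48 h after last dose. Liver, kidney and adipose tissue homogenised at once in 4 M guanidine isothiocyanate, 25 mM EDTA, 50 mM Tris-HCl pH 6. RNA purified on columns and run by fluorescence-based quantitative RT-PCR. Target transcript levels normalised to cyclophilin A and expressed relative to saline-treated controls.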
(Immunoblotting shows a protein as a band on a membrane.)

Data set [5] has as its system Mus musculus. Kind of data set: Inhibition of PTEN expression in Balb/C mouse adipose tissue assessed as increase in mRNA levels at 2.5 to 12.5 mg/kg, ip administered BID for 5 days measured 48 hrs after last dose by […]. The data set is classed as functional, organism-based. The essentials:
as §2

Data set [6] relates to Mus musculus. Kind of data set: Inhibition of PTEN expression in Balb/C mouse liver assessed as increase in mRNA levels at 2.5 to 12.5 mg/kg, ip administered BID for 5 days measured 48 hrs after last dose […]. The data set is classed as functional, organism-based. The procedure, abridged:
as §2

Data set [7] has as its system BCL1. The experiment in a line: Inhibition of PTEN expression in mouse BCL1 cells after 62 hrs by Western blotting. The format is functional, cell-based. The note with it: BCL1, 62 h. The essentials: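 BCL1 cells were grown in DMEM with 10% FBS at 37 °C, 5% CO2. Compound was delivered to 2×10^6 cells by electroporation (200 V, 1000 uF, 13 ohms), and cells were harvested 62 h later. Western blot of RIPA lysates used rabbit anti-PTEN and anti-CD40 (1:1000) with HRP secondary and ECL detection. PTEN was normalized to CD40. n=3, mean ± SD.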

Data set [8] has as its system Mus musculus. Kind of data set: Toxicity in Balb/C mouse assessed as change in body weight at 25 mg/kg, ip administered thrice a week for 2 weeks measured 48 hrs after last dose. The data set is classed as organism-based. Details: dose 25 mg/kg, route intraperitoneal. The note with it: in vivo. The essentials: (§3)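 Male Balb/c mice, 6–8 wk, n=4/group, received compound i.p. in PBS (10 ul/g) 3x/wk for 2 wk. Body weight was monitored throughout. At 48 h after the last dose, mice were anesthetized with isoflurane and bled by cardiac puncture. Serum AST, ALT, BUN, bilirubin, glucose and triglycerides were compared with the saline group. ALT rise below 2x normal was counted as absent.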

Data set [9] concerns Mus musculus. The experiment in a line: Toxicity in Balb/C mouse assessed as change in serum AST levels at 25 mg/kg, ip administered thrice a week for 2 weeks measured 48 hrs after last dose. The format is organism-based. Further details: dose 25 mg/kg, route intraperitoneal. To be noted: in vivo. The procedure, abridged: as §3
Data set [10] has as its system Mus musculus. Kind of data set: Toxicity in Balb/C mouse assessed as change in serum ALT levels at 25 mg/kg, ip administered thrice a week for 2 weeks measured 48 hrs after last dose. The data set is classed as organism-based. Details: dose 25 mg/kg, route intraperitoneal. The note with it: in vivo. The essentials:
as §3

In data set [11] the test system is Mus musculus. Kind of data set: Toxicity in Balb/C mouse assessed as change in blood urea nitrogen levels at 25 mg/kg, ip administered thrice a week for 2 weeks measured 48 hrs after last dose. The data set is classed as organism-based. Further details: dose 25 mg/kg, route intraperitoneal. The note with it: in vivo. The procedure, abridged:
as §3

The test system of data set [12] is Mus musculus. Kind of data set: Toxicity in Balb/C mouse assessed as change in serum bilirubin levels at 25 mg/kg, ip administered thrice a week for 2 weeks measured 48 hrs after last dose. Further details: dose 25 mg/kg, route intraperitoneal. The note with it: in vivo. The format is organism-based. The procedure, abridged:
as §3

Data set [13] concerns Mus musculus. Kind of data set: Toxicity in Balb/C mouse assessed as change in serum glucose levels at 25 mg/kg, ip administered thrice a week for 2 weeks measured 48 hrs after last dose. The data set is classed as organism-based. Further details: dose 25 mg/kg, route intraperitoneal. To be noted: in vivo. The essentials: as §3
The subject of data set [14] is Mus musculus. Kind of data set: Toxicity in Balb/C mouse assessed as change in serum triglyceride levels at 25 mg/kg, ip administered thrice a week for 2 weeks measured 48 hrs after last dose. Further details: dose 25 mg/kg, route intraperitoneal. The data set is classed as organism-based. To be noted: in vivo. The essentials: as §3
Data set [15] deals with Mus musculus. The experiment in a line: Inhibition of PTEN expression in Balb/C mouse liver at 25 mg/kg, ip administered thrice a week for 2 weeks measured 48 hrs after last dose by Western blot analysis. The data set is classed as functional, organism-based. Further details: dose 25 mg/kg. The essentials: (§4)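 Male Balb/c mice, 6–8 wk, n=4/group, dosed i.p. in PBS 3x/wk for 2 wk and killed 48 h after the last dose. Tissue was homogenized in RIPA buffer with protease inhibitors, and protein was measured by Lowry assay. Lysates were run on 10% PAGE and blotted to PVDF. Blots were probed with rabbit anti-PTEN (1:1000) and HRP anti-rabbit (1:2500), with ECL detection.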

For data set [16], the system named is Mus musculus. The experiment in a line: Inhibition of PTEN expression in Balb/C mouse kidney at 25 mg/kg, ip administered thrice a week for 2 weeks measured 48 hrs after last dose by Western blot analysis. The data set is classed as functional, organism-based. Details: dose 25 mg/kg. The procedure, abridged: as §4
Data set [17] has as its system Mus musculus. The experiment in a line: Inhibition of PTEN expression in Balb/C mouse white adipose tissue assessed as reduction of full length transcript at 25 mg/kg, ip administered thrice a week for 2 weeks measured 48 hrs after last dose […]. Further details: dose 25 mg/kg. The format is functional, organism-based.
For data set [18], the system named is Mus musculus. The experiment in a line: Inhibition of PTEN expression in Balb/C mouse white adipose tissue assessed as upregulation of isoform lacking exon at 25 mg/kg, ip administered thrice a week for 2 weeks measured 48 hrs after last dose […]. Further details: dose 25 mg/kg. The format is functional, organism-based.

Regarding `Cc1cn(CC(=O)N(CCNC(=O)CN(CCNC(=O)[C@H](CCCNC(=N)N)N(CCNC(=O)[C@H](CCCNC(=N)N)NC(=O)[C@H](CCCCNC(=N)N)NC(=O)[C@H](Cc2ccccc2)NC(=O)[C@H](CCCCNC(=N)N)NC(=O)[C@H](CCCCNC(=N)N)NC(=O)[C@H](CCCCNC(=N)N)NC(=O)[C@H](C)NC(=O)[C@H](CCCNC(=N)N)NC(=O)[C@H](CCCCNC(=N)N)NC(=O)[C@H](Cc2ccccc2)NC(=O)[C@H](C)NC(=O)[C@H](CCCNC(=N)N)NC(=O)[C@H](CCCCNC(=N)N)NC(=O)CN)C(=O)Cn2cc(C)c(=O)[nH]c2=O)C(=O)Cn2ccc(N)nc2=O)CC(=O)NCCN(CC(=O)NCCN(CC(=O)NCCN(CC(=O)NCCN(CC(=O)NCCN(CC(=O)NCCN(CC(=O)NCCN(CC(=O)NCCN(CC(=O)NCCN(CC(=O)NCCN(CC(=O)NCCN(CC(=O)NCCN(CC(=O)NCCN(CC(=O)N[C@@H](CCCCN)C(N)=O)C(=O)Cn2cnc3c(N)ncnc32)C(=O)Cn2ccc(N)nc2=O)C(=O)Cn2cnc3c(N)ncnc32)C(=O)Cn2cc(C)c(=O)[nH]c2=O)C(=O)Cn2ccc(N)nc2=O)C(=O)Cn2cc(C)c(=O)[nH]c2=O)C(=O)Cn2cnc3c(N)ncnc32)C(=O)Cn2ccc(N)nc2=O)C(=O)Cn2cnc3c(N)ncnc32)C(=O)Cn2ccc(N)nc2=O)C(=O)Cn2cnc3c(=O)[nH]c(N)nc32)C(=O)Cn2cnc3c(N)ncnc32)C(=O)Cn2ccc(N)nc2=O)c(=O)[nH]c1=O`, the Activity result in data set [1], in [2] and in data set [3] was “Non-toxic” each time. The result in data set [4], in data set [5] and in data set [6] was inactive.

Turning to `COCCO[C@@H]1[C@H](OP(=O)(S)OC[C@H]2O[C@@H](n3cc(C)c(=O)[nH]c3=O)C[C@@H]2OP(=O)(S)OC[C@H]2O[C@@H](n3cnc4c(=O)[nH]c(N)nc43)[C@H](OCCOC)[C@@H]2OP(=O)(S)OC[C@H]2O[C@@H](n3ccc(N)nc3=O)[C@H](OCCOC)[C@@H]2OP(=O)(S)OC[C@H]2O[C@@H](n3cc(C)c(=O)[nH]c3=O)C[C@@H]2OP(=O)(S)OC[C@H]2O[C@@H](n3cnc4c(N)ncnc43)[C@H](O)[C@@H]2OP(=O)(S)OC[C@H]2O[C@@H](n3cnc4c(=O)[nH]c(N)nc43)[C@H](O)[C@@H]2OP(=O)(S)OC[C@H]2O[C@@H](n3ccc(N)nc3=O)[C@H](O)[C@@H]2OP(=O)(S)OC[C@H]2O[C@@H](n3ccc(N)nc3=O)[C@H](O)[C@@H]2OP(=O)(S)OC[C@H]2O[C@@H](n3cc(C)c(=O)[nH]c3=O)C[C@@H]2OP(=O)(S)OC[C@H]2O[C@@H](n3ccc(N)nc3=O)[C@H](O)[C@@H]2OP(=O)(S)OC[C@H]2O[C@@H](n3cc(C)c(=O)[nH]c3=O)C[C@@H]2OP(=O)(S)OC[C@H]2O[C@@H](n3cnc4c(=O)[nH]c(N)nc43)[C@H](O)[C@@H]2OP(=O)(S)OC[C@H]2O[C@@H](n3cnc4c(=O)[nH]c(N)nc43)[C@H](O)[C@@H]2OP(=O)(S)OC[C@H]2O[C@@H](n3cnc4c(N)ncnc43)[C@H](O)[C@@H]2OP(=O)(S)OC[C@H]2O[C@@H](n3cc(C)c(=O)[nH]c3=O)C[C@@H]2OP(=O)(S)OC[C@H]2O[C@@H](n3cc(C)c(=O)[nH]c3=O)C[C@@H]2OP(=O)(S)OC[C@H]2O[C@@H](n3cc(C)c(=O)[nH]c3=O)C[C@@H]2OP(=O)(S)OC[C@H]2O[C@@H](n3cnc4c(=O)[nH]c(N)nc43)[C@H](OCCOC)[C@@H]2OP(=O)(S)OC[C@H]2O[C@@H](n3cnc4c(N)ncnc43)[C@H](OCCOC)[C@@H]2O)[C@@H](CO)O[C@H]1n1ccc(N)nc1=O` (stereo partly drawn), the IC50 in data set [7] worked out at 3.2 µM. The Activity result in [8], in [9], in [10], in data set [11], in data set [12] and in [13] was “Non-toxic” each time. In data set [14], the Activity entry is “Non-toxic”. Besides, the outcome in [15], in data set [17] and in [18] was Active. The inhibition result in data set [16] was “inactive”.

Broadly, the IC50 is the concentration that inhibits the measured activity by half. A high value points to a need for much substance.
